# Source: ChEMBL document CHEMBL1955822, “Camptothecin (CPT) directly binds to human heterogeneous nuclear ribonucleoprotein A1 (hnRNP A1) and inhibits the hnRNP A1/topoisomerase I interaction” (Bioorg Med Chem, 2011)
# Calls of active or inactive are those of the source. No cut-off for these calls is given here.
# Assays:
# Drosophila melanogaster [1] = assay: Growth inhibition of Drosophila melanogaster expressing Hrb87F mutant KG02089 assessed as reduction in eclosion rate at 25 uM after 15 days; format: functional, organism-based
# Outline: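 Eggs of Hrb87F KG02089 mutant and CantonS wild-type immersed in 25 µM drug or DMSO in 4% EtOH/5% DMSO vehicle. Adults emerging within 15 days counted. Rate = N(mutant)/N(WT) × 100%. Means ± S.E. of three independent experiments.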
# [2] = target: T1, Heterogeneous nuclear ribonucleoprotein A1 (Homo sapiens, UniProt P09651); assay: Binding affinity to human hnRNP A1 expressed in HeLa cells after 16 hrs by avidin-agarose bead pull down assay; format: cell-based
# Outline: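 HeLa cells grown in DMEM/10% FCS, 37 °C, 5% CO2; 10^7 cells lysed 1 min in Tris pH 8.0/NaCl/EDTA/0.5% Triton-X; supernatant precleared on avidin-agarose, then 16 h at 4 °C with biotinylated CPT probe (1 mM stock, 1:10 into lysate) or DMSO; avidin-agarose capture 1 h at 4 °C, PBS washes, SDS-PAGE, anti-hnRNP A1 western blot with chemiluminescence.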
# [3] = target: T1, Heterogeneous nuclear ribonucleoprotein A1; assay: Binding affinity to recombinant GST-tagged human hnRNP A1 expressed in Escherichia coli after 16 hrs by avidin-agarose bead pull down assay
# Outline: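 Lysate of E. coli expressing hnRNP A1-GST made by sonication in Tris pH 8.0/150 mM NaCl/EDTA/PMSF. Precleared on avidin-agarose, then mixed with biotinylated CPT probe (1 mM stock, 1:10) or DMSO for 16 h at 4 °C. Bound material captured 1 h on avidin-agarose, washed five times in PBS, run on 15% SDS-PAGE and immunoblotted for hnRNP A1.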
# [4] = target: T1, Heterogeneous nuclear ribonucleoprotein A1; assay: Binding affinity to recombinant GST-tagged human hnRNP A1 expressed in Escherichia coli using QCM biosensor by Scatchard plot analysis
# Outline: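 Quartz crystal microbalance with GST-affinity-purified hnRNP A1-GST immobilised on gold electrode; cuvette of PBS–10% DMSO at 25 °C; CPT injected at final 12.5–250 nM; frequency change monitored; Langmuir and Scatchard plots; means ± S.E. of three independent experiments.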
# [5] = target: T1, Heterogeneous nuclear ribonucleoprotein A1; assay: Inhibition of recombinant GST-tagged human hnRNP A1/his-tagged top1 cap region interaction expressed in Escherichia coli by SPR biosensor analysis
# Outline: (§1)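 Biacore SPR, CM5 chip with His-tagged top I cap region (215–433) amine-coupled at pH 5, about 10,000 RU. hnRNP A1-GST injected at various concentrations with or without CPT in HBS-EP/5% DMSO, 20 µl/min, 25 °C. Data analysed by Langmuir and Lineweaver-Burk plots under a non-competitive inhibition model.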
# [6] = target: T1, Heterogeneous nuclear ribonucleoprotein A1; assay: Noncompetitive inhibition of recombinant GST-tagged human hnRNP A1 binding to recombinant His-tagged top1 cap region by SPR biosensor analysis; outline: as §1
# Drosophila melanogaster [7] = assay: Growth inhibition of Drosophila melanogaster expressing Hrb87F mutant KG02089 assessed as reduction in eclosion rate after 15 days; format: functional, organism-based
# Outline: (§2)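 Drosophila eggs from 20 adults (laid over 24 h) immersed in 250 µl CPT at 0, 5, 12.5, 25 or 50 µM in 4% EtOH/5% DMSO. Adults emerging within 15 days counted. Eclosion rate = N(µM)/N(0 µM) × 100%, compared with wild-type CantonS. Means ± S.E. of three independent experiments.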
# Drosophila melanogaster [8] = assay: Growth inhibition of Drosophila melanogaster expressing Hrb87F mutant BG02743 assessed as reduction in eclosion rate after 15 days; format: functional, organism-based; outline: as §2
# Drosophila melanogaster [9] = assay: Growth inhibition of 7 day-old Drosophila melanogaster pupa expressing Hrb87F mutant KG02089 at 25 to 50 uM after 15 days; format: functional, organism-based
# Outline: (§3)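 Drosophila eggs from 20 adults (laid over 24 h) immersed in 250 µl CPT at 0, 5, 12.5, 25 or 50 µM in 4% EtOH/5% DMSO. Development and pupal phenotype followed at 5, 7 and 14 days after dosing. Wild-type CantonS served as reference.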
# Drosophila melanogaster [10] = assay: Growth inhibition of 7 day-old Drosophila melanogaster pupa expressing Hrb87F mutant BG02743 at 25 to 50 uM after 15 days; format: functional, organism-based; outline: as §3
# [11] = target: T1, Heterogeneous nuclear ribonucleoprotein A1; assay: Inhibition of recombinant GST-tagged human hnRNP A1/his-tagged top1 cap region interaction expressed in expressed in Escherichia coli assessed as pBR322 DNA relaxation after 30 mins by agarose gel electrophoresis
# Outline: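 Calf thymus topoisomerase I (2 U) incubated with 1 µg supercoiled pBR322 in Tris pH 8/KCl/MgCl2/DTT/spermidine/BSA, with or without 100 µM CPT or 0.5 µM hnRNP A1-GST, for 30 min at 37 °C. Reaction stopped with SDS at 75 °C, then proteinase K digestion. Products run on 1% agarose gel and stained with EtBr.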
# T1 sequence (P09651 whole entry): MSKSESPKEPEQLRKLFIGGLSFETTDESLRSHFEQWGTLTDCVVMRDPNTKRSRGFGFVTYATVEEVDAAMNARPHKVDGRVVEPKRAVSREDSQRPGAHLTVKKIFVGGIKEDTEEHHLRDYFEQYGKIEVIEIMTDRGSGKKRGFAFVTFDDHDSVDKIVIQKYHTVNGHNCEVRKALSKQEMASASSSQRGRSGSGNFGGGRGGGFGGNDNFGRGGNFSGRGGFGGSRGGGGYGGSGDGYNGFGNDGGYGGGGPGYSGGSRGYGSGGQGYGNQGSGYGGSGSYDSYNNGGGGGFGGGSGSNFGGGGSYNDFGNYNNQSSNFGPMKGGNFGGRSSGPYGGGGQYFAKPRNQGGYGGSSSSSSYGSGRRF
compound,measurement,setting,value
CC(=O)O[C@H]1C(=O)[C@@]2(C)[C@H]([C@H](OC(=O)c3ccccc3)[C@]3(O)C[C@H](OC(=O)[C@H](O)[C@@H](NC(=O)c4ccccc4)c4ccccc4)C(C)=C1C3(C)C)[C@]1(OC(C)=O)CO[C@@H]1C[C@@H]2O,growth inhibition (GI),Drosophila melanogaster [1],inactive
CC[C@@]1(OC(=O)CCCCCNC(=O)CCCC[C@@H]2SC[C@@H]3NC(=O)N[C@@H]32)C(=O)OCc2c1cc1n(c2=O)Cc2cc3ccccc3nc2-1,Activity,[2],Active
same,Activity,[3],Active
CCc1c2c(nc3ccc(OC(=O)N4CCC(N5CCCCC5)CC4)cc13)-c1cc3c(c(=O)n1C2)COC(=O)[C@]3(O)CC,growth inhibition (GI),Drosophila melanogaster [1],inactive
COc1cccc2c1C(=O)c1c(O)c3c(c(O)c1C2=O)C[C@@](O)(C(=O)CO)C[C@@H]3O[C@H]1C[C@H](N)[C@H](O)[C@H](C)O1,growth inhibition (GI),Drosophila melanogaster [1],inactive
CC[C@@]1(O)C(=O)OCc2c1cc1n(c2=O)Cc2cc3ccccc3nc2-1 [CAMPTOTHECIN],Bmax,[4],67 pg/mm2
same,Kd,[4],82.7 nM
same,inhibition,[5],Active
same,inhibition,[6],Active
same,growth inhibition (GI),Drosophila melanogaster [7],Dose-dependent effect
same,growth inhibition (GI),Drosophila melanogaster [8],Dose-dependent effect
same,growth inhibition (GI),Drosophila melanogaster [9],Active
same,growth inhibition (GI),Drosophila melanogaster [10],Active
same,inhibition,[11],Active
BLEOMYCIN,growth inhibition (GI),Drosophila melanogaster [1],inactive
